Screening data from PubChem BioAssay.
The sample as a whole holds a higher share of hits than the screen did.
INS-1E ATP HTS: protection of INS-1E cells from cytokine death, primary screen, ATP luminescence, single point | INS-1E cytokine-induced death, 48 h; normalised: neutral wells 0, positive control 100 | protection from cytokine-induced ATP loss, % at 10 µM | 0.1% of 20,000 active | AID 488910, 2010;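 active means mean replicate protection from cytokine-induced ATP loss at least 50% and at least 75% of replicates each reaching 50%; inconclusive means meets only one of the two criteria, mean or replicate share; inactive means fails both the mean and replicate share criteria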
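Assay system – rat INS-1E insulinoma cell line · Quantity – 8000 cells per well · Buffer or medium – RPMI without phenol red, 5% FBS · Schedule – 48 h co-treatment, 10 min post-lysis read · Technique – luminescent ATP assay (CellTiter-Glo)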
YB-1 expr inh: inhibitors of YB-1 gene expression, primary screen, cell-based, fluorescence | U2OS, qRT-PCR YB-1 vs CDIP delta delta Cp, 16 h; active compounds read high; zero = DMSO, each unit about twofold | delta delta Cp (YB-1 minus CDIP) (test concentration not listed) | 0.37% of 30,000 active;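 active means delta delta Cp rounded down to an integer at or above 3, about 3 SD of DMSO wells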;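 further: higher means less YB-1 transcript or more CDIP transcript relative to DMSO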
T cruzi HTS: inhibitors of intracellular Trypanosoma cruzi, primary screen, cell-based, plate reader, single point, set 2; intracellular Trypanosoma cruzi in host cells; activity score (inhibition), % at 5.01 µM; 4.9% of 22,000 active; in the data active means activity score above about 55%; inconclusive means no clear call, values can overlap the other calls;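 further: parasites and compound incubated about four days before reading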
Hits are given with their value; – = inactive; ? = inconclusive; · = no result given.

SMILES	INS-1E ATP HTS	YB-1 expr inh	T cruzi HTS
C[C@@H]1CN([C@H](C)CO)C(=O)c2cc(NC(=O)CCN3CCOCC3)ccc2O[C@@H]1CN(C)S(C)(=O)=O	–	–	–
C[C@H](CO)N1C[C@H](C)[C@@H](CN(C)Cc2ccc(Oc3ccccc3)cc2)Oc2ccc(NC(=O)Nc3ccc(C(F)(F)F)cc3)cc2C1=O	–	–	–
Cc1noc(C)c1S(=O)(=O)Nc1ccc2c(c1)CC(=O)N([C@@H](C)CO)C[C@@H](C)[C@@H](CN(C)Cc1ccccc1)O2	–	–	–
C[C@H](CO)N1C[C@H](C)[C@H](CN(C)Cc2ccc(-c3ccccc3)cc2)Oc2c(NC(=O)c3nc4ccccc4s3)cccc2C1=O	–	–	60
O=C(O)c1cc(=O)[nH]c2c(C(F)(F)F)cccc12	·	–	·
Cc1noc(C)c1NC(=O)N(C)C[C@H]1Oc2c(NC(=O)Nc3ccc(F)cc3)cccc2C(=O)N([C@H](C)CO)C[C@H]1C	–	–	–
N#CC(C#N)=C(N)Nc1ccccc1	·	–	·
C[C@@H]1CN([C@H](C)CO)C(=O)Cc2cc(NC(=O)Nc3cccc4ccccc34)ccc2O[C@@H]1CN(C)Cc1ccc2c(c1)OCO2	–	–	71
CC(C)NC(=O)Nc1ccc2c(c1)CC(=O)N([C@@H](C)CO)C[C@@H](C)[C@@H](CN(C)Cc1ccc(C(=O)Nc3ccccc3N)cc1)O2	–	–	–
C[C@H](CO)N1C[C@H](C)[C@@H](CN(C)Cc2ccc3c(c2)OCO3)Oc2c(NC(=O)CCCCCC(=O)Nc3ccccc3N)cccc2C1=O	–	–	73
C[C@H]1CN([C@@H](C)CO)C(=O)c2cccc(NC(=O)c3nc4ccccc4s3)c2O[C@H]1CN(C)C(=O)Nc1ccc(C(F)(F)F)cc1	–	–	79
C[C@H]1CN([C@@H](C)CO)C(=O)Cc2cc(NC(=O)Nc3ccc(F)cc3)ccc2O[C@H]1CN(C)S(=O)(=O)c1cn(C)cn1	–	8.08	–
O=C1CC(c2ccccc2)C(=O)N1c1cc(Cl)cc(Cl)c1 (centres undefined)	·	–	·
COc1cccc(S(=O)(=O)N(C)C[C@@H]2Oc3ncc(C#Cc4ccc(F)cc4)cc3C(=O)N([C@H](C)CO)C[C@@H]2C)c1	·	–	73
COc1ccc(NC(=O)Nc2ccc3c(c2)CC(=O)N([C@@H](C)CO)C[C@H](C)[C@H](CN(C)S(=O)(=O)c2ccc(OC)cc2)O3)cc1	–	–	–
O=c1c(C(F)(F)F)cccn1CCc1nc(-c2ccccc2)cs1	·	–	·
C[C@H](CO)N1C[C@H](C)[C@H](CN(C)Cc2ccc3c(c2)OCO3)Oc2ccc(NC(=O)CCCCCC(=O)Nc3ccccc3N)cc2C1=O	–	–	–
C[C@H]1CN([C@@H](C)CO)C(=O)c2cccc(NC(=O)Nc3ccc(C(F)(F)F)cc3)c2O[C@H]1CN(C)C(=O)Nc1ccc(C(F)(F)F)cc1	–	–	–
C[C@@H]1CN([C@@H](C)CO)C(=O)c2cccc(NC(=O)c3nc4ccccc4s3)c2O[C@@H]1CN(C)Cc1ccc(C(F)(F)F)cc1	–	–	61
C[C@@H]1CN([C@@H](C)CO)C(=O)c2cccc(NC(=O)c3nc4ccccc4s3)c2O[C@@H]1CN(C)Cc1ccc(C(=O)Nc2ccccc2N)cc1	–	–	?
COc1cccc(C(=O)NC(NCC2CCCO2)(C(F)(F)F)C(F)(F)F)c1 (centres undefined)	·	–	·
COc1ccc(NC(=O)Nc2cccc3c2O[C@@H](CN(C)Cc2ccc(C(=O)Nc4ccccc4N)cc2)[C@H](C)CN([C@H](C)CO)C3=O)cc1	–	–	66.8
COc1ccc(CN(C)C[C@@H]2Oc3ccc(NS(=O)(=O)c4cccs4)cc3CC(=O)N([C@H](C)CO)C[C@H]2C)cc1	–	–	–
C[C@H](CO)N1C[C@H](C)[C@H](CN(C)Cc2ccccc2)Oc2ccc(NC(=O)Nc3ccc4c(c3)OCO4)cc2CC1=O	–	–	–
C[C@@H]1CN([C@H](C)CO)C(=O)Cc2cc(NS(=O)(=O)c3ccccc3)ccc2O[C@@H]1CN(C)Cc1ccc(C(=O)Nc2ccccc2N)cc1	–	–	58
SMILES	INS-1E ATP HTS	YB-1 expr inh	T cruzi HTS
COc1ccc(CN(C)C[C@@H]2Oc3c(NC(=O)Nc4ccc(C(F)(F)F)cc4)cccc3C(=O)N([C@H](C)CO)C[C@H]2C)cc1	–	–	79
COc1ccc(CN(C)C[C@@H]2Oc3ccc(NC(=O)Nc4ccccc4)cc3CC(=O)N([C@@H](C)CO)C[C@@H]2C)cc1	–	–	–
Cc1cccc(NC(=O)/C=C/c2ccccc2)c1	·	–	·
CC1(C)C(=O)[C@@H]2O[C@@H]2[C@@]2(C)C1CC(=O)[C@]1(C)C2CC[C@@]2(C)[C@H](c3ccoc3)OC(=O)[C@H]3O[C@]321 (some centres undefined)	·	–	·
C[C@H]1CN([C@@H](C)CO)C(=O)Cc2cc(NS(=O)(=O)c3ccccc3)ccc2O[C@@H]1CN(C)Cc1ccc(C(F)(F)F)cc1	–	–	67
COc1ccc(S(=O)(=O)Nc2ccc3c(c2)CC(=O)N([C@H](C)CO)C[C@@H](C)[C@@H](CN(C)S(=O)(=O)c2ccccc2)O3)cc1	–	–	74
O=C1C=CC(O)(/C=C/C(=O)O[C@@H]2[C@@H](O)[C@H](Oc3ccc(O)cc3)O[C@H](CO)[C@H]2O)C=C1	·	–	·
Cc1noc(C)c1S(=O)(=O)Nc1ccc2c(c1)CC(=O)N([C@@H](C)CO)C[C@@H](C)[C@@H](CN(C)Cc1ccc(Oc3ccccc3)cc1)O2	–	–	60
C[C@H](CO)N1C[C@H](C)[C@@H](CN(C)CC2CCCCC2)Oc2ccc(NS(=O)(=O)c3cn(C)cn3)cc2C1=O	·	–	–
COc1ccc(NC(=O)N(C)C[C@@H]2Oc3c(NS(=O)(=O)c4ccc(Cl)cc4)cccc3C(=O)N([C@H](C)CO)C[C@@H]2C)cc1	–	–	–
C[C@@H]1CN([C@H](C)CO)C(=O)Cc2cc(NS(=O)(=O)c3cccs3)ccc2O[C@@H]1CN(C)Cc1ccc(-c2ccccc2)cc1	–	–	–
COc1ccc(NC(=O)Nc2ccc3c(c2)CC(=O)N([C@H](C)CO)C[C@@H](C)[C@H](CN(C)Cc2ccc(Oc4ccccc4)cc2)O3)cc1	–	–	–
Cc1noc(C)c1S(=O)(=O)Nc1ccc2c(c1)CC(=O)N([C@@H](C)CO)C[C@H](C)[C@H](CN(C)C)O2	–	–	–
Cc1ccc(S(=O)(=O)N(C)C[C@@H]2Oc3ccc(NS(=O)(=O)c4ccc(Cl)cc4)cc3C(=O)N([C@@H](C)CO)C[C@H]2C)cc1	–	–	–
C[C@@H]1CN([C@@H](C)CO)C(=O)Cc2cc(NS(=O)(=O)c3cccs3)ccc2O[C@@H]1CN(C)Cc1ccc(Oc2ccccc2)cc1	–	–	63
CCOC(=O)c1nn(-c2ccc(OC)cc2)c(C(=O)OCC)c1NC(=O)C1CCCCC1	·	–	·
